# According to ChEMBL document CHEMBL1129345, “Synthesis and potent anti-HIV-1 activity of novel 6-benzyluracil analogues of 1-[(2-hydroxyethoxy)methyl]-6-(phenylthio)thymine” (1996):
# Columns and labels:
# Type in all cases: functional
# MT4 [1] = assay: Cytotoxic dose required to reduce the proliferation of normal uninfected MT-4 cells; conditions: Homo sapiens, read-out: CD50 (the source's name)
# Procedure, shortened: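 Proliferation of uninfected MT-4 cells measured by MTT assay over a range of compound concentrations. A 30% inhibition of growth versus control cultures was counted as significant. CD50 is the concentration giving 50% reduction in proliferation, reported as the mean of three independent determinations.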
# [2] = system: Human immunodeficiency virus 1; assay: Effective dose of compound required to inhibit 50% of HIV-1 antigen production in MT-4 cultures.; conditions: read-out: ED50 (the source's name)
# Procedure, shortened: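 MT-4 cells were infected with HIV-1 HTLV-IIIB (0.005 MOI) for 2 h and washed. They were then added 1:10 to uninfected MT-4 cells preincubated with compound for 2 h in RPMI 1640 with 10% heat-inactivated FCS. Cultures were kept with compound for 6 days, and supernatant HIV-1 antigen was measured by ELISA. ED50 (50% antigen reduction) is the mean of three independent determinations.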
# MT4 [3] = assay: Selectivity index is the ratio between CD50 and ED50
# Procedure, shortened: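 Selectivity index computed as CD50 (MTT proliferation assay in uninfected MT-4 cells) divided by ED50 (HIV-1 antigen ELISA in HTLV-IIIB-infected MT-4 cultures, 6 days). Both values are means of three independent determinations.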
Structure (SMILES),CC50 (MT4 [1]) [µM],EC50 [2] [nM],SI (MT4 [3])
CCOCn1c(Cc2cc(C)cc(C)c2)c(CC)c(=O)[nH]c1=O,100,4,25000
CCSCn1c(Cc2ccccc2)c(CC)c(=O)[nH]c1=O,37,40,925
CCc1c(Cc2cc(C)cc(C)c2)n(CSC)c(=O)[nH]c1=O,52,50,1040
CCc1c(Cc2ccccc2)n(C(C)OC)c(=O)[nH]c1=O (stereo not drawn),–,> 100000,–
CCc1c(Cc2ccccc2)n([C@H]2CC[C@@H](CO)O2)c(=O)[nH]c1=O,52,37000,1.4
CCc1c(Cc2ccccc2)n(C(C)OCCO)c(=O)[nH]c1=O (stereo not drawn),–,> 100000,–
CCOC(CC)n1c(Cc2cc(C)cc(C)c2)c(CC)c(=O)[nH]c1=O (stereo not drawn),130,15000,8.7
CSCn1c(Cc2ccccc2)c(C(C)C)c(=O)[nH]c1=O,37,20,1850
CCc1c(Cc2ccccc2)n(CSC)c(=O)[nH]c1=O,32,2,16000
CCSCn1c(Cc2cc(C)cc(C)c2)c(CC)c(=O)[nH]c1=O,68,4,17000
CCc1c(Cc2cc(C)cc(C)c2)n(C(C)OC)c(=O)[nH]c1=O (stereo not drawn),100,2000,50
CCOCn1c(Cc2ccccc2)c(CC)c(=O)[nH]c1=O,–,41,–
CCc1c(Cc2ccccc2)n([C@@H]2CC[C@@H](CO)O2)c(=O)[nH]c1=O,1,500,2
CCOC(C)n1c(Cc2ccccc2)c(CC)c(=O)[nH]c1=O (stereo not drawn),–,> 100000,–
CCOCn1c(Cc2ccccc2)c(C(C)C)c(=O)[nH]c1=O [EMIVIRINE],141,5,28000
Cc1cn([C@H]2C[C@H](N=[N+]=[N-])[C@@H](CO)O2)c(=O)[nH]c1=O [ZIDOVUDINE],52,40,1300
CCSCn1c(Cc2ccccc2)c(C(C)C)c(=O)[nH]c1=O,37,6,6200
